{
  "source": "ChEMBL document CHEMBL1133719",
  "about": "“Synthesis and preliminary biological evaluations of CC-1065 analogues: effects of different linkers and terminal amides on biological activity” (J Med Chem, 2000)",
  "key": {"HCC 2998": {"test_system": "HCC 2998", "assay": "Cytotoxicity against NCI tumor panel, HCC_2998 colon cancer cell line", "format": "functional, cell-based", "conditions": "Homo sapiens", "procedure,_shortened": "(§1)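 NCI cell-line panel screen run by the National Cancer Institute; sulforhodamine B (SRB) readout after 48-h drug incubation.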"}, "NCI/ADR-RES": {"test_system": "NCI/ADR-RES", "assay": "Cytotoxicity against NCI tumor panel, NCI/ADR-RES breast cancer cell line", "format": "functional, cell-based", "conditions": "Homo sapiens", "procedure,_shortened": "(§2)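 Performed by NCI with the sulforhodamine B (SRB) method on its human tumour cell panel, using a 48-h drug incubation.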"}, "UACC-257": {"test_system": "UACC-257", "assay": "Cytotoxicity against NCI tumor panel, UACC-257 melanoma cancer cell line", "format": "functional, cell-based", "conditions": "Homo sapiens", "procedure,_shortened": "as §2"}, "SR": {"test_system": "SR", "assay": "Cytotoxicity against NCI tumor panel, SR leukemia cell line", "format": "functional, cell-based", "conditions": "Homo sapiens", "procedure,_shortened": "as §2"}, "TK-10": {"test_system": "TK-10", "assay": "Cytotoxicity against NCI tumor panel, TK10 renal cancer cell line", "format": "functional, cell-based", "conditions": "Homo sapiens", "procedure,_shortened": "as §2"}, "SF-295": {"test_system": "SF-295", "assay": "Cytotoxicity against NCI tumor panel, SF-295 CNS cancer cell line", "format": "functional, cell-based", "conditions": "Homo sapiens", "procedure,_shortened": "as §2"}, "MDA-MB-435": {"test_system": "MDA-MB-435", "assay": "Cytotoxicity against NCI tumor panel, MDA-MB-435 breast cancer cell line", "format": "functional, cell-based", "conditions": "Homo sapiens", "procedure,_shortened": "as §2"}, "Mus musculus [1]": {"organism": "Mus musculus", "assay": "Mean corpuscular haemoglobin concentration", "format": "functional", "procedure,_shortened": "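Non-tumour-bearing female CDF1 mice, 10 per group. Drug was dissolved in DMSO, diluted in 30% DMSO/0.5% glucose, and given as a single ip dose on day 1. Blood was sampled on day 27 for WBC, platelet, RBC and MCHC measurements. Values are medians of 10 mice, with saline or vehicle controls.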"}, "Mus musculus [2]": {"organism": "Mus musculus", "assay": "Body weight change between days 0 and the day when the animal weight was the lowest", "format": "functional", "procedure,_shortened": "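Male BDF1 mice, 4-6 weeks old, 6 per group, were given 10⁵ L1210 cells ip on day 0. Drug in DMF was diluted in 30% DMSO/0.5% glucose and given ip on days 1, 5 and 9. %ILS = (T/C − 1) × 100 on median survival of dying animals only; 30-day survivors noted separately. Group weight change was taken from day 0 to the lowest-weight day.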"}, "UO-31": {"test_system": "UO-31", "assay": "Cytotoxicity against NCI tumor panel, U031 renal cancer cell line", "format": "functional, cell-based", "conditions": "Homo sapiens", "procedure,_shortened": "as §2"}, "SN12C": {"test_system": "SN12C", "assay": "Cytotoxicity against NCI tumor panel, SN12C renal cancer cell line", "format": "functional, cell-based", "conditions": "Homo sapiens", "procedure,_shortened": "as §2"}, "CCRF-CEM": {"test_system": "CCRF-CEM", "assay": "Cytotoxicity against NCI tumor panel, CCRF-CEM leukemia cell line", "format": "functional, cell-based", "conditions": "Homo sapiens", "procedure,_shortened": "as §1"}, "Mus musculus [3]": {"test_system": "Mus musculus", "assay": "Antitumor activity was tested in mice and percent increase of life span at a dose of 25 ug/kg was reported", "format": "functional"}, "OVCAR-8": {"test_system": "OVCAR-8", "assay": "Cytotoxicity against NCI tumor panel, OVCAR-8 ovarian cancer cell line", "format": "functional, cell-based", "conditions": "Homo sapiens", "procedure,_shortened": "as §2"}, "NCI-H322M": {"test_system": "NCI-H322M", "assay": "Cytotoxicity against NCI tumor panel, NCI-H322M non small-cell lung cancer cell line", "format": "functional, cell-based", "conditions": "Homo sapiens", "procedure,_shortened": "as §2"}, "SF-539": {"test_system": "SF-539", "assay": "Cytotoxicity against NCI tumor panel, SF-539 CNS cancer cell line", "format": "functional, cell-based", "conditions": "Homo sapiens", "procedure,_shortened": "as §2"}, "MDA-N": {"test_system": "MDA-N", "assay": "Cytotoxicity against NCI tumor panel, MDA-N breast cancer cell line", "format": "functional, cell-based", "conditions": "Homo sapiens", "procedure,_shortened": "as §2"}, "HL-60": {"test_system": "HL-60", "assay": "Cytotoxicity against NCI tumor panel, HL-60(TB) leukemia cell line", "format": "functional, cell-based", "conditions": "Homo sapiens", "procedure,_shortened": "as §1"}, "SK-MEL-2": {"test_system": "SK-MEL-2", "assay": "Cytotoxicity against NCI tumor panel,SK-MEL2 melanoma cancer cell line", "format": "functional, cell-based", "conditions": "Homo sapiens", "procedure,_shortened": "as §2"}, "EKVX": {"test_system": "EKVX", "assay": "Cytotoxicity against NCI tumor panel, EKVX non small-cell lung cancer cell line", "format": "functional, cell-based", "conditions": "Homo sapiens", "procedure,_shortened": "as §1"}, "Mus musculus [4]": {"test_system": "Mus musculus", "assay": "Antitumor activity in mice bearing B16BL6 melanoma at a dose of 100 ug/kg; survivors for 90 days was reported", "format": "functional", "procedure,_shortened": "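B16BL6 cells were cultured as monolayers, and 10⁶ cells were injected ip on day 0 into female BDF1 mice (4-6 weeks, 8 per group). Drug in dimethylacetamide was diluted in DMA/Cremophor/water (1:5:44) and 0.1 mL given ip on days 1, 5 and 9. %ILS came from median survival of dying animals; 90-day survivors were counted; mean weight change covered days 1-10.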"}, "MDA-MB-231": {"test_system": "MDA-MB-231", "assay": "Cytotoxicity against NCI tumor panel, MDA-MB-231/ATCC breast cancer cell line", "format": "functional, cell-based", "conditions": "Homo sapiens", "procedure,_shortened": "as §2"}, "Mus musculus [5]": {"organism": "Mus musculus", "assay": "Antitumor activity in mice bearing B16BL6 melanoma; survivors for 90 days was reported"}, "Mus musculus [6]": {"organism": "Mus musculus", "assay": "Hematological effects in female CDF1 mice at the dose of 50ug, in white blood cells", "format": "functional", "procedure,_shortened": "(§3)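 Non-tumor-bearing female CDF1 mice, 10 per group. Drugs were dissolved in DMSO, diluted in 30% DMSO/0.5% glucose, and given as a single ip dose on day 1 (doses per kg). Blood was sampled on day 27 for WBC, platelet, RBC and MCHC counts. Values are medians of 10 mice.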"}, "Mus musculus [7]": {"organism": "Mus musculus", "assay": "Hematological effects in female CDF1 mice at the dose of 50 ug, in red blood cells", "format": "functional", "procedure,_shortened": "as §3"}, "Mus musculus [8]": {"test_system": "Mus musculus", "assay": "Antitumor activity in mice bearing L1210 Leukemia at a dose of 30 ug/kg; survivors for 60 days was reported", "format": "functional", "procedure,_shortened": "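Female CDF1 mice, 10 per group, got 100 L1210 cells ip on day 0. Drug in DMSO was diluted with 30% DMSO in 0.5% glucose and dosed ip on days 1, 5 and 9. Long-term (60-day) survivors are given as percent of the group.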"}},
  "note": "Several values for one entry are separate records, joined by “and”; a condition that tells them apart may be missing. Equal entries are not always repeated.",
  "data": [
    {"smiles": "CC(=O)Nc1ccc2[nH]c(C(=O)Nc3ccc4[nH]c(C(=O)N5CC(CCl)c6c5cc(O)c5ccccc65)cc4c3)cc2c1", "note": "(stereo unspecified)", "values": [
      {"measurement": "IC50", "setting": "HCC 2998", "result": 4.03, "unit": "nM"},
      {"measurement": "IC50", "setting": "NCI/ADR-RES", "result": 8.56, "unit": "nM"},
      {"measurement": "IC50", "setting": "UACC-257", "result": 2.46, "unit": "nM"},
      {"measurement": "IC50", "setting": "SR", "result": 0.562, "unit": "nM"},
      {"measurement": "IC50", "setting": "TK-10", "result": 3.13, "unit": "nM"},
      {"measurement": "IC50", "setting": "SF-295", "result": 2.64, "unit": "nM"},
      {"measurement": "IC50", "setting": "MDA-MB-435", "result": 1.86, "unit": "nM"},
      {"measurement": "MCHC", "setting": "Mus musculus [1]", "result": 36.7, "unit": "g/dL"},
      {"measurement": "Weight", "setting": "Mus musculus [2]", "result": 23, "unit": "%"},
      {"measurement": "IC50", "setting": "UO-31", "result": 4.05, "unit": "nM"},
      {"measurement": "IC50", "setting": "SN12C", "result": 3.01, "unit": "nM"},
      {"measurement": "IC50", "setting": "CCRF-CEM", "result": 3.14, "unit": "nM"},
      {"measurement": "ILS", "setting": "Mus musculus [3]", "result": "67% and 107%"},
      {"measurement": "IC50", "setting": "OVCAR-8", "result": 1.6, "unit": "nM"},
      {"measurement": "IC50", "setting": "NCI-H322M", "result": 2.13, "unit": "nM"},
      {"measurement": "IC50", "setting": "SF-539", "result": 1.24, "unit": "nM"},
      {"measurement": "IC50", "setting": "MDA-N", "result": 2.22, "unit": "nM"},
      {"measurement": "IC50", "setting": "HL-60", "result": 1.4, "unit": "nM"},
      {"measurement": "IC50", "setting": "SK-MEL-2", "result": 2.11, "unit": "nM"},
      {"measurement": "IC50", "setting": "EKVX", "result": 2.39, "unit": "nM"},
      {"measurement": "No. of survivors", "setting": "Mus musculus [4]", "result": 1},
      {"measurement": "IC50", "setting": "MDA-MB-231", "result": 5.97, "unit": "nM"},
      {"measurement": "No. of survivors", "setting": "Mus musculus [5]", "result": 0},
      {"measurement": "WBC", "setting": "Mus musculus [6]", "result": "13.1 10e3 ul-1"},
      {"measurement": "RBC", "setting": "Mus musculus [7]", "result": "8.72 10e6 ul-1"},
      {"measurement": "% survivors", "setting": "Mus musculus [8]", "result": 40, "unit": "%"}
    ]}
  ]
}
